Screening data deposited in PubChem by Broad Institute.
Sampled rows, rich in hits. Any-hit rate of the full collection: about 2.9%.
S100A4 inh HTS: inhibitors of human S100A4 binding to myosin IIA peptide; S100A4/TAMRA-MyoIIA peptide fluorescence polarization; inhibition, % at 10.7 µM; hit rate 0.14% among 360,000;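 active means mean inhibition of at least 70% across replicates, with every replicate also reaching that level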
Target sequence (P26447 whole entry, looked up): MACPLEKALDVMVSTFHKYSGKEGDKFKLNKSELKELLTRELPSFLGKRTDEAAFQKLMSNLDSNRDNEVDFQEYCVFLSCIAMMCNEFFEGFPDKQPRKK
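Assay system: human S100A4 monomer with TAMRA-labelled myosin IIA peptide / Buffer or medium: Calcium-containing HEPES buffer, pH 7.2 / Reagent: TAMRA-labelled myosin IIA heavy-chain peptide probe, 5 nM / Compound: one dose per compound / Timing: polarization read 5 min after assay mix addition, stable 5–60 min / Benchmarks: neutral control DMSO, positive control TFP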
C2C12 statin: suppression of simvastatin myotoxicity. C2C12 myotubes + simvastatin, ATP luminescence, 48 h; scaled: DMSO 0, geranylgeraniol control 100. rescue of ATP level, % at 7.49 µM. hit rate 0.78% among 330,000. AID 602340;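 active means mean ATP rescue above about 67%, or every replicate alone reaching that limit, limit read from the data, passing the limit was not always enough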;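 further: myotubes were challenged with 10 µM simvastatin during compound exposure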
SIRT5 inh: inhibitors of human sirtuin-5 desuccinylase | Purified SirT5, succinyl-peptide AMC, trypsin-coupled fluorescence | Q9NXA8 | hit rate 1.1% among 330,000 | inhibition, % at 15 µM | AID 652115; in the data active means inhibition above about 15%
Target sequence (Q9NXA8 whole entry, looked up): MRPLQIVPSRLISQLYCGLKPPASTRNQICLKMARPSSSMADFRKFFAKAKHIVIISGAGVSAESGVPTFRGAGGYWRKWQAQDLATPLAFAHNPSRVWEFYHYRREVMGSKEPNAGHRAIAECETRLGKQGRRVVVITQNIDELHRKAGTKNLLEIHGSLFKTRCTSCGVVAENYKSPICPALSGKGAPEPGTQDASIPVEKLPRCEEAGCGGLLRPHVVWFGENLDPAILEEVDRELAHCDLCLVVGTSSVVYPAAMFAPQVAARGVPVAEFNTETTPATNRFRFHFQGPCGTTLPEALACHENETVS
PGC1a acetyl inh: lowers PGC1a acetylation signal in U2OS cells; AlphaScreen anti-acetyl-lysine; with virally co-expressed GCN5 acetyltransferase; inhibition, % at 15.6 µM; hit rate 0.17% among 350,000; AID 651687;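 active means every replicate shows inhibition of at least 40%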
DENV2 CPE rescue: DENV2-induced cell death inhibition; CPE inhibition, % at 9.99 µM; hit rate 1.7% among 350,000; DENV2-infected cells, cytopathic effect rescue, plate reader; in the data active means CPE inhibition above about 20%, passing the limit was not always enough; tested in BHK-21 cells
Of the large screens only hits and unclear results are named; the others gave an inactive call.

COc1ccc2c3c([nH]c2c1)[C@@H](CO)N(C(=O)c1cccc(F)c1)CC31CN(C(=O)c2ccccc2)C1	none (no result: C2C12 statin, SIRT5 inh)
COc1ccc(-c2ccc3n(c2=O)C[C@H]2[C@H](CO)[C@@H](C(=O)Nc4ccccc4)[C@@H]3N2C)cc1	none (no result: PGC1a acetyl inh)
Cc1ccc(NC(=O)c2ccc3c(c2)OCO3)cc1Cl	DENV2 CPE rescue 22 (no result: PGC1a acetyl inh)
C[C@@H]1CN([C@H](C)CO)C(=O)c2cccc(NS(=O)(=O)c3ccc(Cl)cc3)c2O[C@H]1CN(C)Cc1ccccc1	DENV2 CPE rescue 25
C[C@@H]1CN([C@H](C)CO)C(=O)Cc2cc(NC(=O)C3CC3)ccc2O[C@@H]1CN(C)Cc1ccncc1	DENV2 CPE rescue 21
C/C=C/c1ccc([C@H]2[C@@H](CO)N3CCCCN(S(=O)(=O)c4ccccc4)C[C@@H]23)cc1	DENV2 CPE rescue 115 (no result: C2C12 statin)
C[C@@H]1CN([C@@H](C)CO)C(=O)c2cc(NC(=O)Nc3ccc(F)cc3)ccc2O[C@@H]1CN(C)C	none
Cc1ccc(-c2ccc([C@@H]3[C@H](CO)N4CCCCN(C(=O)Nc5cccc(F)c5)C[C@@H]34)cc2)cc1	none (no result: C2C12 statin)
CCCNC(=O)Nc1ccc2c(c1)C(=O)N(C)C[C@@H](OC)[C@H](C)CN(Cc1cncnc1)[C@@H](C)CO2	none (no result: DENV2 CPE rescue)
C[C@H]1CN([C@@H](C)CO)C(=O)c2cc(NS(=O)(=O)c3ccc(F)cc3)ccc2O[C@H]1CN(C)Cc1ccccc1	DENV2 CPE rescue 47
O=C(N[C@H]1CC[C@@H](CCNC(=O)C2CC2)O[C@H]1CO)c1ccccn1	none
CS(=O)(=O)c1cccc(C(=O)NCc2ccc(F)cc2)c1	none (no result: S100A4 inh HTS, C2C12 statin, SIRT5 inh, DENV2 CPE rescue)
C[C@H](CO)N1C[C@H](C)[C@H](CN(C)C(=O)Nc2ccc(F)cc2)OCCCC[C@H](C)Oc2ccc(NC(=O)NC3CCCCC3)cc2C1=O	DENV2 CPE rescue inconclusive (no result: C2C12 statin)
Cc1ccc(S(=O)(=O)N2C[C@@H](C)[C@]3(C2)[C@H](O)[C@H](OC(=O)NCc2ccco2)C[C@H]2C(=O)N(c4ccccc4)C(=O)[C@H]23)cc1	SIRT5 inh 22 (no result: PGC1a acetyl inh)
C/C=C/c1ccc([C@H]2[C@@H](CO)N(CC3CC3)C23CN(C(=O)c2ccc4c(c2)OCO4)C3)cc1	none (no result: C2C12 statin)
COC(=O)CCCC1=CC2=CC(=O)C(C)(OC(=O)c3cccs3)C(=O)C2=CN1CCc1ccccn1 (centres undefined)	DENV2 CPE rescue 24
Cn1c(CNC(=O)c2ccco2)nnc1SCC(=O)N1c2ccccc2Sc2ccccc21	C2C12 statin 93 (no result: S100A4 inh HTS, SIRT5 inh, DENV2 CPE rescue)
O=C(C1CCC1)N1C[C@@H]2N[C@H](C1)C2c1ccc(/C=C/c2ccccc2)cc1 (some centres undefined)	none (no result: C2C12 statin)
O=c1ccc2ccccc2c2ccccc12	none (no result: C2C12 statin, PGC1a acetyl inh)
COCCOC(=O)c1c(C)oc2ccc(NS(=O)(=O)c3ccccc3)cc12	none (no result: DENV2 CPE rescue)
Cc1ccc(S(=O)(=O)N(C)C[C@H]2OCCCC[C@H](C)Oc3ccc(NC(=O)Nc4ccc(C(F)(F)F)cc4)cc3C(=O)N([C@H](C)CO)C[C@@H]2C)cc1	DENV2 CPE rescue 55.3 (no result: C2C12 statin)
C[C@@H]1CN([C@H](C)CO)S(=O)(=O)c2ccc(C#CC3CC3)cc2O[C@H]1CN(C)Cc1ccc(F)cc1	SIRT5 inh 16.0
CCN1CCN(CC(=O)Nc2nc3ccc(C)cc3s2)CC1	DENV2 CPE rescue 25
C[C@@H]1CN([C@H](C)CO)S(=O)(=O)c2ccc(C3=CCCC3)cc2O[C@H]1CN(C)C(=O)Cc1ccncc1	none
CCCN1Cc2cccc(C(=O)Nc3ccc4c(c3)OCCO4)c2C1=O	DENV2 CPE rescue 93.6 (no result: SIRT5 inh)
CO[C@H]1CN(C)C(=O)c2cc(NC(=O)NC(C)C)ccc2OC[C@H](C)N(C)C[C@@H]1C	none
O=C(NCC[C@H]1CC[C@@H](NC(=O)Nc2cc(F)ccc2F)[C@H](CO)O1)Nc1ccc(F)cc1	SIRT5 inh 33
